The source made the active and inactive calls. The calls are words filed in the database; no cut-off is given here.
Key:
Neutrophil elastase = target: T1, Neutrophil elastase (Homo sapiens, UniProt P08246); test: Inhibition of human neutrophil elastase using N-(OMe-succinyl)-Ala-Ala-Pro-Val-p-nitroanilide as substrate incubated for 15 mins followed by substrate addition and measured for every 30 sec for 30 mins by spectrophotometry
T1 sequence (P08246 whole entry): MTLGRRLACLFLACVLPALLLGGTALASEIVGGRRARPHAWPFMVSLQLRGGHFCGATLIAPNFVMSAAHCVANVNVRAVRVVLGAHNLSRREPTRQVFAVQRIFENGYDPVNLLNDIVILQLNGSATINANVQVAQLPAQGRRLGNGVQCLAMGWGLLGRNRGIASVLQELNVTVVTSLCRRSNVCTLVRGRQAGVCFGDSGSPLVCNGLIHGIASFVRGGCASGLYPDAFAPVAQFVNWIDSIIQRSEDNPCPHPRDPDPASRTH

[1] = Metabolic stability in human liver microsomes at 200 uM incubated for 24 hrs by HPLC-MS analysis; format: ADME, Microsome
Summary of the method: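 Compound was incubated with pooled human liver microsomes without NADPH for up to 24 h to assess NADPH-independent metabolism; mean ± SD, n = 3.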

BEAS-2B [2] = test: Cytoprotective activity in human BEAS2B cells assessed as reduction in HNE-induced cell death incubated for 24 hrs by MTT assay; format: functional, cell-based
Summary of the method: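 BEAS-2B bronchial epithelial cells were cotreated with compound and 100 nM HNE for 24 h, and viability was read with MTT reagent.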

[3] = Metabolic stability in human liver microsome assessed as half life at 200 uM in presence of NADPH incubated for 24 hrs by HPLC-MS analysis; format: ADME; conditions: liver microsomes
BEAS-2B [4] = test: Upregulation of IL-1beta in human BEAS2B cells incubated for 3 hrs by RT-qPCR analysis
[5] = Stability in human serum at 200 uM incubated for 24 hrs by HPLC-MS analysis; format: ADME, cell-free
Summary of the method: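 Compound was incubated in human serum at 37 °C and followed over 24 h.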

SMILES	IC50 (Neutrophil elastase)	Stability [1]	half-life at 200 µM [3]	Stability [5]	EC50 (BEAS-2B [2])	Activity (BEAS-2B [4])
C/C=C1\NC(=O)[C@@H](NC(=O)[C@H](CCC(N)=O)NC(=O)CCCCC)[C@@H](C)OC(=O)[C@H](C(C)C)NC(=O)[C@H](Cc2ccc(O)cc2)N(C)C(=O)[C@H](Cc2ccccc2)N2C(=O)[C@H](CC[C@H]2O)NC1=O [LYNGBYASTATIN 7]		Stable	120 min	Stable	20 nM	Active
C/C=C1\NC(=O)[C@@H](NC(=O)[C@H](CCC(N)=O)NC(=O)CN2CCOCC2)[C@@H](C)OC(=O)[C@H](C(C)C)NC(=O)[C@H](Cc2ccc(O)cc2)N(C)C(=O)[C@H](Cc2ccccc2)N2C(=O)[C@H](CC[C@H]2O)NC1=O	197 nM				185 nM	inactive
C/C=C1\NC(=O)[C@@H](NC(=O)[C@H](CCC(N)=O)NC(=O)CC2CCCCC2)[C@@H](C)OC(=O)[C@H](C(C)C)NC(=O)[C@H](Cc2ccc(O)cc2)N(C)C(=O)[C@H](Cc2ccccc2)N2C(=O)[C@H](CC[C@H]2O)NC1=O	103 nM				91 nM	Active

Continued, in another order:

IC50 (Neutrophil elastase)	Stability [1]	half-life at 200 µM [3]	Stability [5]	SMILES	EC50 (BEAS-2B [2])	Activity (BEAS-2B [4])
> 10000 nM				C/C=C1\NC(=O)[C@@H](NC(=O)OC(C)(C)C)[C@@H](C)OC(=O)[C@H](C(C)C)NC(=O)[C@H](Cc2ccc(O)cc2)N(C)C(=O)[C@H](Cc2ccccc2)N2C(=O)[C@H](CC[C@H]2O)NC1=O		
10000 nM				C/C=C1\NC(=O)[C@@H](NC(C)=O)[C@@H](C)OC(=O)[C@H](C(C)C)NC(=O)[C@H](Cc2ccc(O)cc2)N(C)C(=O)[C@H](Cc2ccccc2)N2C(=O)[C@H](CC[C@H]2O)NC1=O		

Source: ChEMBL document CHEMBL4342506 (ACS Med Chem Lett, 2020)
